Test results: PMC4384654 (ChemMedChem, 2014)

Assays:
[1] = In vitro mouse liver microsomes; format: in vitro ADME; conditions: 5 μM compound, mean of three determinations
In short: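 Test compound at 5 µM (0.1% DMSO) was preincubated 15 min with 1.25 mg/mL mouse liver microsomes in 100 mM Tris-HCl pH 7.4. At time zero, NADP 1 mM, G6P 20 mM, MgCl2 2 mM and G6P dehydrogenase 2 Units were added; shaken at 37 °C. Samples at 0–60 min were quenched in acetonitrile with warfarin internal standard and analysed by LC-MS/MS (MRM). A no-cofactor control was sampled at the end.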

purified rat MGL = target: T1, purified rat MGL (Rattus norvegicus, UniProt Q8R431); experiment: MGL activity assay; format: biochemical; conditions: tested at concentrations up to 100 μM (Figure S1)
T1 sequence (Q8R431 1-303): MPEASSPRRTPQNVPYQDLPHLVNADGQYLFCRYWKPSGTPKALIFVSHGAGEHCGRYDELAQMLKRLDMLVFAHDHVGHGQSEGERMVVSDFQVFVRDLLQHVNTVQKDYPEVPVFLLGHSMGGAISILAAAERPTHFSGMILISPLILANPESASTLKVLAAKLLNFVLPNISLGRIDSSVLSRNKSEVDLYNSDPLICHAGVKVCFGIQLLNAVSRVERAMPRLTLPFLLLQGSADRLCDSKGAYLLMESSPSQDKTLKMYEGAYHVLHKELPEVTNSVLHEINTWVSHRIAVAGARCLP

[2] = target: T2, FAAH prepared from rat brain homogenates (Rattus norvegicus, UniProt P97612); experiment: In vitro rat FAAH radiometric assay; format: biochemical; conditions: read-out: r-FAAH IC50; rat brain homogenate, mean ± SEM (n=3)
T2 sequence (P97612 1-579): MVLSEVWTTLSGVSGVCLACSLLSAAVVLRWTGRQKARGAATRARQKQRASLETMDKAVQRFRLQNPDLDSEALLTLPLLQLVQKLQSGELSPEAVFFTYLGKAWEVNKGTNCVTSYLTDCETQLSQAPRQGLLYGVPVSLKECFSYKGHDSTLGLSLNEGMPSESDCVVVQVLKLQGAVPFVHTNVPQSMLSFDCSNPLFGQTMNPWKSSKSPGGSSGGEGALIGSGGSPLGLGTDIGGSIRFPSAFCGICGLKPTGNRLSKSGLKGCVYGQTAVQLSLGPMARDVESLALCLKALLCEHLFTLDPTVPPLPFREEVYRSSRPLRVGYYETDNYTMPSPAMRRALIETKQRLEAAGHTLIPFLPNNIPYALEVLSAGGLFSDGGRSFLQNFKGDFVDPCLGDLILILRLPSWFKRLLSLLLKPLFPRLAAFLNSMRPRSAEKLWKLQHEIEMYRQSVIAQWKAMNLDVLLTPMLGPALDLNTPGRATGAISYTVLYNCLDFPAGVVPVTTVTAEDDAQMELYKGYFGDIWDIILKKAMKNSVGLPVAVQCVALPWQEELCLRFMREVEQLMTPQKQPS

[3] = Aqueous kinetic solubility assay; format: physicochemical; conditions: Phosphate buffered saline, pH 7.4, single determination
In short: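 Test compound from a 10 mM DMSO stock was added to PBS pH 7.4 at a target 250 µM (2.5% DMSO final). Shaken 24 h at 25 °C, then centrifuged. Supernatant was analysed by UPLC/MS with UV at 215 nm. Solubility = peak-area ratio against a 250 µM reference in 1:1 CH3CN-H2O × reference concentration × dilution factor.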

human FAAH-1 = target: T3, human FAAH-1 (Homo sapiens, UniProt O00519); experiment: In vitro human FAAH fluorescent assay; format: biochemical; conditions: h-FAAH-1 vs r-FAAH
T3 sequence (O00519 1-579): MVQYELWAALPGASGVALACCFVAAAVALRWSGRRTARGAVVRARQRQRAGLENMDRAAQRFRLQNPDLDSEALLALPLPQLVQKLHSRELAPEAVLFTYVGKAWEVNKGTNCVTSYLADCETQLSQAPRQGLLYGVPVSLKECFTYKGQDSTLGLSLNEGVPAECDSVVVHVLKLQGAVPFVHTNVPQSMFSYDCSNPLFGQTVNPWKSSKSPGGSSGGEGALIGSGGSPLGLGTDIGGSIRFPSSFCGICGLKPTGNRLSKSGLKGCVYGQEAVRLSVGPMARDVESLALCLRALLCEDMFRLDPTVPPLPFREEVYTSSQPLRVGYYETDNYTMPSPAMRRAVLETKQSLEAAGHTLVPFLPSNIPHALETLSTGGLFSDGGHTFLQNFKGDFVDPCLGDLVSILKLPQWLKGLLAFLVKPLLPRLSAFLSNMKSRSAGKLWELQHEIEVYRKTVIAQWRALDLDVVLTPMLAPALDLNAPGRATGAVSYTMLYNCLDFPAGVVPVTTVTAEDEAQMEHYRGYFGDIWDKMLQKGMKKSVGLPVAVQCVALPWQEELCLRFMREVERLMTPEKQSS

[4] = In vitro rat plasma stability assay; format: in vitro ADME; conditions: 37 °C, 1.0 μM
In short: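 Test compound at 1.0 µM final was incubated at 37 °C in rat plasma (prewarmed 30 min) containing 10% DMSO. Samples at 0, 30, 60, 120, 240, 360 and 420 min were quenched in cold CH3CN with 200 nM warfarin internal standard and centrifuged. Supernatant was quantified by LC-MS/MS (MRM). Internal-standard-normalised response was plotted over time. Run in triplicate.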

COc1ccc(Cn2cc(CNC(=O)OCc3cn(Cc4cccc(OC)c4)nn3)nn2)cc1 [Compound 40, [1-[(3-methoxyphenyl)methyl]triazol-4-yl]methyl N-[[1-[(4-methoxyphenyl)methyl]triazol-4-yl]methyl]carbamate]
MLM Stab. half-life [1]: 8 min
Inhibition of MGL activity (purified rat MGL): None of the compounds inhibited MGL activity
IC50 [2]: 5.8 ± 0.6 nM
Kinetic sol. [3]: 152 µM

COc1cccc(Cn2cc(CNC(=O)OCc3cn(Cc4cccc(OC)c4)nn3)nn2)c1 [Compound 34b, [1-[(3-methoxyphenyl)methyl]triazol-4-yl]methyl N-[[1-[(3-methoxyphenyl)methyl]triazol-4-yl]methyl]carbamate]
MLM Stab. half-life [1]: 6 min
Inhibition of MGL activity (purified rat MGL): None of the compounds inhibited MGL activity
IC50 [2]: 3.9 ± 0.7 nM
Kinetic sol. [3]: 174 µM

COc1cc(Cn2cc(COC(=O)NC3CCCCC3)nn2)cc(OC)c1 [Compound 27, [1-[(3,5-dimethoxyphenyl)methyl]triazol-4-yl]methyl N-cyclohexylcarbamate]
MLM Stab. half-life [1]: 5 min
Higher potency on h-FAAH-1 with respect to r-FAAH (human FAAH-1): 3 fold
Inhibition of MGL activity (purified rat MGL): None of the compounds inhibited MGL activity
IC50 [2]: 10.5 ± 2.9 nM
Kinetic sol. [3]: 18 µM

O=C(NC1CCCCC1)Oc1cccc(-c2ccccc2)c1 [Compound 1a, URB524, reference compound]
MLM Stab. half-life [1]: <5 min
Plasma half-life [4]: 62 ± 19 min
IC50 [2]: 5.7 ± 1.2 nM
Kinetic sol. [3]: 6 µM
